# From PubChem BioAssay
# A selection: hits, their analogues and other compounds. The true share with any hit is near 6.4%.
# TbMetRS inhib: T. brucei MetRS inhibitors, primary screen, biochemical, luminescence; methionyl-tRNA synthetase (Trypanosoma brucei brucei); purified T. brucei MetRS, ATP depletion, Kinase-Glo luminescence; inhibition, % at 11.9 µM; 0.4% of 360,000 active;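 active means inhibition above a per-plate cutoff of the control wells' mean inhibition plus 3 SD, cut at about 5.5% in these data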;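 further: 0% = DMSO wells median and 100% = median of wells with control inhibitor compound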
#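 Measured by: Kinase-Glo luciferase luminescence reporting remaining unconsumed ATP. Material: purified T. brucei MetRS enzyme. Doses: 11.9 µM compound single dose, 0.9% DMSO. Medium: HEPES buffer containing pyrophosphatase, BSA, spermine, DTT. Times: 15 min preincubation, 2 h reaction, all 25 °C. Reagent: methionine, ATP and bulk E. coli tRNA.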
# GRIN3A LBD mod: binders of NR3A ligand-binding domain, primary screen, biophysical, differential scanning fluorimetry, uHTS; Glutamate receptor ionotropic, NMDA 3A (GRIN3A) ligand-binding domain; NR3A LBD differential scanning fluorimetry, Tm shift; 0% = protein alone, 100% = glycine-bound protein; Tm shift relative to glycine control, % at 25 µM; 2.5% of 340,000 active; AID 1259313, 2017;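 active means melting temperature shift of at least 10% of the positive control shift, at one fixed dose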
# MPTP inh: mitochondrial permeability transition pore inhibitors, primary screen, biochemical, isolated mouse mitochondria, absorbance | Ca2+ swelling absorbance, 30 min | inhibition, % at 10 µM | 1.4% of 360,000 active | AID 602449, 2012;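 active means inhibition of 50% or more, scaled per plate between neutral and stimulator controls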;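 further: 0% = DMSO wells given calcium and 100% = 1 mM EGTA wells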
# CHOP inh: inhibitors of CHOP promoter induction, primary screen, cell-based, unfolded protein response, luciferase reporter. CHO-K1 CHOP-promoter luciferase, tunicamycin-induced, 15-18 h. inhibition, % at 10 µM. 3.8% of 220,000 active. AID 2732, 2010;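 active means compounds that reduced the stress-induced luciferase reporter signal by more than about 70% of percent inhibition, limit read from the data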;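 further: 0% = tunicamycin plus vehicle and 100% = wells without tunicamycin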
# EBV gp42 inh: Epstein-Barr virus gp42 inhibitors, primary screen, biochemical, uHTS, fluorescence polarization; Fluorescence polarization binding assay, mP read-out; 0.42% of 220,000 active; AID 1085, 2008; inhibition, % (tested at 21.74 µM); in the data active means inhibition above about 50%
# Target sequence (Q1HVG2 whole entry, looked up): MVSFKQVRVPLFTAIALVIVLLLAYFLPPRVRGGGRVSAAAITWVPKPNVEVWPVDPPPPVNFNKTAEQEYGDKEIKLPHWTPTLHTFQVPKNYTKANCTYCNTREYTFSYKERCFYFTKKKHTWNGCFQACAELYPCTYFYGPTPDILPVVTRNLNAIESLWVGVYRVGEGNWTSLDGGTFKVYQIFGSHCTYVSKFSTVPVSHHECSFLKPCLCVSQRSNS
# WT yeast gro inh: growth inhibition of WT strain, primary screen, mitochondrial fusion inhibitor project, WT and mutant strains, chemical genetic; mitochondrial fusion phenotypic screen; 2.1% of 190,000 active; inhibition, % at 10 µM; in the data active means inhibition above about 58%; tested in S. cerevisiae
# * = called active by the depositor; x = no result shown.
SMILES,TbMetRS inhib,GRIN3A LBD mod,MPTP inh,CHOP inh,EBV gp42 inh,WT yeast gro inh
Cc1nn(-c2ccccc2)c2sc(C(=O)NNC(=O)COc3cccc4ccccc34)cc12,-0.5,8.7,0.8,92.3*,-15.9,4.2
COCc1cc(CN2CCCC2)c(O)c2ncccc12,-0.7,-0.1,-3.8,x,-2.8,3.2
CC(=O)Oc1ccc(N2C(=O)C3C(C2=O)C(C(=O)c2ccc(Cl)cc2)N2CCCC32)cc1 (stereo not given),-0.3,1.1,2.9,7.0,42.9,x
CC(=O)Nc1nc(C)c(-c2csc(Nc3cccc([N+](=O)[O-])c3)n2)s1,-2.1,0.5,2.3,94.8*,62.7*,-16.4
CCN(Cc1ccccc1)c1ccccc1,-0.4,0.1,0.7,x,x,x
CCOc1ccc(/C=N/NC(=O)c2nnn(-c3nonc3N)c2-c2ccc(OCC)cc2)cc1,-0.9,2.5,-0.6,44.8,1.4,2.0
CC(C)NC(=S)NNC(=O)C12CC3CC(CC(C3)C1)C2,-0.5,11.2*,-2.2,22.4,-20.0,14.9
Cc1ccc(-c2nc(NCCN(C)C)c3ccccc3n2)cc1,-1.1,-0.4,-3.1,x,x,x
Nc1nc(CSc2nc3ccccc3s2)nc(Nc2ccccc2)n1,x,x,x,51.7,10.1,39.4
COC(=O)CCC(=O)OC1(C)C(=O)C=C2C=C(C3CC3)N(C3CC3)C=C2C1=O (stereo not given),-0.2,-1.6,1.4,8.9,15.9,x
CCC(C)N(C(=O)COC(=O)c1cc([N+](=O)[O-])ccc1N1CCOCC1)C1CCS(=O)(=O)C1 (stereo not given),-0.3,1.9,-0.4,x,x,x
COc1ccc(C(=O)Nc2ccc(Cl)cn2)cc1S(=O)(=O)N1CCCC1,-0.5,-1.6,2.5,x,x,x
Cc1c(C(=O)N2CCOCC2)sc(NC(=O)CCl)c1C#N,-0.8,0.1,-0.1,x,x,x
CS(=O)(=O)c1ccc(-n2nnc3ccccc32)c([N+](=O)[O-])c1,0.1,-1.6,-1.3,x,x,x
COc1ccc(-c2csc(N3N=C(C)C(C)C3=O)n2)cc1 (stereo not given),-0.2,-0.8,0.4,-33.4,8.7,-4.9
COc1ccc(C(=O)Nc2ccc(NC(=O)c3cccs3)cn2)cc1,-0.9,17.0*,0.1,x,x,x
CCCOc1ccc(C(=O)Nc2ccc(NC(=O)c3cccs3)cc2)cc1,0.1,13.8*,-2.4,x,x,x
CCCn1c(SCC(=O)N2N=C3/C(=C/c4ccc(OC)cc4)CCCC3C2c2ccc(OC)cc2)n[nH]c1=O (stereo not given),0.3,0.9,5.1,70.7*,5.3,33.8
O=C(O)c1c2c(nc3ccccc13)/C(=C/c1c(F)cccc1F)CCC2,-0.1,-0.2,0.2,x,x,x
COC(=O)C1=C(O)/C(=C\c2ccc(CNC(=O)C(=O)Nc3ccc(C)cc3)o2)N=C1C,-0.8,-2.5,4.7,69.1,-46.0,75.8*
CCn1c(=O)[nH]c2cc(C(=O)Nc3cc(C)cc(C)c3)ccc2c1=O,-0.3,-4.8,1.6,88.7*,-9.1,9.4
COC(=O)CCC(=O)COc1ccc(OC)cc1C#N,-1.0,-1.5,-2.6,-20.9,2.9,90.8*
Oc1cccc(/C=N/N(Cc2ccccc2)c2ccccc2)c1,0.0,16.0*,6.3,56.1,-4.5,90.2*
COc1ccc2c(c1)oc(=O)c1c3ccccc3[nH]c21,1.0,21.2*,16.1,69.0,-0.3,7.3
CCC(CC)NC(=O)c1cccc([N+](=O)[O-])c1C,0.0,-1.0,0.1,-24.3,-5.3,0.7
SMILES,TbMetRS inhib,GRIN3A LBD mod,MPTP inh,CHOP inh,EBV gp42 inh,WT yeast gro inh
N#Cc1ccccc1CSCCNC(=O)Cc1c(F)cccc1Cl,-0.2,-1.6,-0.6,x,x,x
CC(C)Cc1nc2ccccc2[nH]1,-0.4,-2.2,1.4,-1.4,-0.2,x
Cc1ccc(C(=O)NNC2=Nc3cccc4cccc2c34)cc1,-0.1,1.1,47.6,89.4*,-25.5,2.3
COc1cc(/C=C/C(=O)c2ccc3c(c2)OCCO3)cc(Br)c1OCC(=O)N(C)C,-0.4,0.4,0.1,x,x,x
Cc1ccc(CNC(=O)CSc2ccc(-c3cccs3)nn2)cc1,0.1,-2.4,-0.2,5.3,-7.1,-6.3
COc1ccc(S(=O)(=O)N2CCSC2c2ccc(N)cc2)cc1 (stereo not given),0.1,10.5*,-0.4,45.8,-12.0,-9.8
